Legend:
MS2 coat protein [1] = assay: apparent Kd, MS2 coat protein; higher = weaker binding; RNA-MaP array; theophylline 2 mM where present
How it was run: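 Two titrations, one without ligand and one with constant ligand, were run with SNAP-549-labelled MS2 coat protein from 0.7 or 1.5 nM, doubling to 3 µM. The targets were designs transcribed by stalled E. coli RNA polymerase on Illumina sequencing-chip clusters, in 100 mM Tris-HCl pH 7.5, 80 mM KCl, 4 mM MgCl2, BSA, DTT, yeast tRNA and Tween-20. The apparent Kd is the median of filtered per-cluster binding-curve fits, with green signal normalised to red-channel RNA signal and control-cluster median Fmax.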

MS2 coat protein [2] = assay: apparent Kd, MS2 coat protein; higher = weaker binding; RNA-MaP array
How it was run: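 On an Illumina sequencing chip, sequenced DNA templates served for transcription of the designed RNAs, which were then bound at room temperature by fluorescently labeled MS2 coat protein at 1.5 nM to 3 μM, with or without input ligand. Apparent Kd is the median of the fits to each cluster's binding curve. Only designs measured on at least 10 clusters were kept.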

[3] = designed as: OFF switch for theophylline, no ligand
[4] = ligand present: theophylline, designed as: OFF switch for theophylline
[5] = designed as: ON switch for theophylline, no ligand
[6] = ligand present: theophylline, designed as: ON switch for theophylline
[7] = designed as: OFF switch for flavin mononucleotide, no ligand
[8] = ligand present: flavin mononucleotide, designed as: OFF switch for flavin mononucleotide
[9] = designed as: ON switch for flavin mononucleotide, no ligand
[10] = ligand present: flavin mononucleotide, designed as: ON switch for flavin mononucleotide

AUGUAAGUGGUGUCACUGUGGUCUAGUGAUACCAGUAUCGAAAGAUACCCUUGGCAGCGCUAGAACAUGAGGAUCACCCAUGUUU
apparent Kd (MS2 coat protein [1]; [3]): 68.8 nM | apparent Kd (MS2 coat protein [1]; [4]): 34.3 nM

AUUAUCAUGGUCAUAUAUAUUUCGUCAGAUACCAGACUAGAUAUAGUCCCUUGGCAGCUGUUACAUGAGGAUCACCCAUGUUAUU
apparent Kd (MS2 coat protein [1]; [3]): 121 nM | apparent Kd (MS2 coat protein [1]; [4]): 44.5 nM

AUUUAUUGUCGUGAUACCAGACAUACAUGAGGAUCACCCAUGUUAAGUAACUUUUUUCAGGUCCCUUGGCAGCACUUUUUAAUUA
apparent Kd (MS2 coat protein [1]; [5]): 17.3 nM | apparent Kd (MS2 coat protein [1]; [6]): 13.9 nM

CAUAAUUUAUCCUAUAAAACUAUUAGUGAUACCAGCACCUCAUGAUGCCCUUGGCAGCACUUACAUGAGGAUCACCCAUGUUUUA
apparent Kd (MS2 coat protein [1]; [5]): 172 nM | apparent Kd (MS2 coat protein [1]; [6]): 214 nM

CAUAUUGUAACUGAUACCAGUGUACUGACAUGAGGAUCACCCAUGUUGGGUUUUGUUGUACACCCUUGGCAGCAGAAUCAAUAUG
apparent Kd (MS2 coat protein [1]; [3]): 68.7 nM | apparent Kd (MS2 coat protein [1]; [4]): 89.2 nM

CCAUAAGUAACUGAUACCAGUGUACUGACAUGAGGAUCACCCAUGUUGGGUUUUGUUGUACACCCUUGGCAGCAGAAUCUUGUGG
apparent Kd (MS2 coat protein [1]; [3]): 63 nM | apparent Kd (MS2 coat protein [1]; [4]): 90.3 nM

CCUCAUGUGUAUCACCACAUGAGUGGUGAUACCAGCAUCGAAAGAUGCCCUUGGCAGCACCAACAUGAGGAUCACCCAUGUAAUA
apparent Kd (MS2 coat protein [1]; [5]): 352 nM | apparent Kd (MS2 coat protein [1]; [6]): 101 nM

CGGUUUGUGAUGGAUACCAGCAGAGAAAAUGUUUAUCCUAACAUGAGGAUCACCCAUGUGUGCCCUUGGCAGCUGUUGUGGGCUG
apparent Kd (MS2 coat protein [1]; [3]): 50.5 nM | apparent Kd (MS2 coat protein [1]; [4]): 84.9 nM

CGUAUUGUAACUGAUACCAGUGUACUGACAUGAGGAUCACCCAUGUUGGGUUUUGUUGUACACCCUUGGCAGCAGAAUCAAUACG
apparent Kd (MS2 coat protein [1]; [3]): 68.7 nM | apparent Kd (MS2 coat protein [1]; [4]): 122 nM

CUCCGAGGCUAUACUAUACGCCUUUGUGAUACCAGAAUAAAUAUAUUCCCUUGGCAGCAUCACAUGAGGAUCACCCAUGUGCCAU
apparent Kd (MS2 coat protein [1]; [5]): 11.7 nM | apparent Kd (MS2 coat protein [1]; [6]): 18 nM

CUCGAGGCCGGUGAUACCAGACACGAAACUAUACAUGAGGAUCACCCAUGUCAAACAACGGUCCCUUGGCAGCAUGGGUGUAUCC
apparent Kd (MS2 coat protein [1]; [5]): 68.9 nM | apparent Kd (MS2 coat protein [1]; [6]): 64.5 nM

UCUAUGCUAACAGGAUAUCGCGGCACGAUGCUUCGAGAAGGGUUAACAUGAGGAUCACCCAUGUGUGUCCUACGGAGACCGCGC
apparent Kd (MS2 coat protein [2]; [7]): 9.01 nM | apparent Kd (MS2 coat protein [2]; [8]): 11.8 nM

UCUCAAAUAAAUAUCAUACAUGAGGAUCACCCAUGUCACCGAUAGGAUAUGCGCGUUUCCCACCUGCAGAAGGAUCAAACUGUA
apparent Kd (MS2 coat protein [2]; [9]): 15.4 nM | apparent Kd (MS2 coat protein [2]; [10]): 13.4 nM

UGAACCGGAAAGAAGGCCUUGCUUUAACGUACAGGAGGAUAUUUCCUAUUUGUGAGCCUUGACAUGAGGAUCACCCAUGUAUCG
apparent Kd (MS2 coat protein [2]; [7]): 479 nM | apparent Kd (MS2 coat protein [2]; [8]): 116 nM

UGAGACAGAGGAUAUACAAAAGGGAAACGAGCACAGAGGAAACAUGAGGAUCACCCAUGUAGAAGGCUGAACAG
apparent Kd (MS2 coat protein [2]; [7]): 6.99 nM | apparent Kd (MS2 coat protein [2]; [8]): 19 nM

UGGAAAUGAAUAGGAUAUCAGUGUUGUCUAUAACAUGAGGAUCACCCAUGUUUCCAUUGGCCUCGUGAGAAGGAUUCUAGUAUU
apparent Kd (MS2 coat protein [2]; [9]): 81.6 nM | apparent Kd (MS2 coat protein [2]; [10]): 22.3 nM

UGGAAGUAAGGAUAUCCGCGCGCGGGUUUUGCGCACGCACUGGAGAAGGUACAUGAGGAUCACCCAUGUUCGUC
apparent Kd (MS2 coat protein [2]; [7]): 9.85 nM | apparent Kd (MS2 coat protein [2]; [8]): 9.59 nM

UGGAUUCGACAAGGAUAUGGUAGUCAUAGCACAUGAGGAUCACCCAUGUUAAAGCAAAACAAAGUCCAGAAGGUGUAAGUACGG
apparent Kd (MS2 coat protein [2]; [9]): 11.7 nM | apparent Kd (MS2 coat protein [2]; [10]): 9.43 nM

UGUAGCCGCGAGAAGGUAAGCUAAGGAUGUGGUAUCAACGACUACAUGAGGAUCACCCAUGUGCUUAAGGAUAUCGAGGUGGAG
apparent Kd (MS2 coat protein [2]; [9]): 62.5 nM | apparent Kd (MS2 coat protein [2]; [10]): 104 nM

UUAUUGGUAGGAUAUACAUGAGGAUCACCCAUGUGUCACGCAAAUUAGUAUGUCAAAUGUAGAAGGACCAAAUA
apparent Kd (MS2 coat protein [2]; [7]): 20.5 nM | apparent Kd (MS2 coat protein [2]; [8]): 30.2 nM

UUCCACCUAAAGCGUUGCCCUCGUGAUGAUACCAGUUUCAGCGGUAACCCUUGGCAGCAUCGGACAUGAGGAUCACCCAUGUGGA
apparent Kd (MS2 coat protein [2]; [3]): 106 nM | apparent Kd (MS2 coat protein [2]; [4]): 213 nM

UUCGACAGCGUGAGGAUAUCUACAUCGGGUAGGUGAGAGAAGGCACAUGAGGAUCACCCAUGUUCUGAAGAGCA
apparent Kd (MS2 coat protein [2]; [7]): 16 nM | apparent Kd (MS2 coat protein [2]; [8]): 19.9 nM

UUGAUCUGACGAGGAUAUAUCAUAACACCUUUGAUAGAAGGCGUGAUCGACAUGAGGAUCACCCAUGUGCGUGACUUUGGUAGU
apparent Kd (MS2 coat protein [2]; [9]): 11.6 nM | apparent Kd (MS2 coat protein [2]; [10]): 10.8 nM

UUUAGACCUCAACAUGAGGAUCACCCAUGUAAAUCUCUAUCGAGAAGGAAGGAAGGAACCUUGUCUUAGGAUAUCGACAAUUUC
apparent Kd (MS2 coat protein [2]; [9]): 101 nM | apparent Kd (MS2 coat protein [2]; [10]): 71.7 nM

UUUAGACGGCAGAAGGCGGGCUCGCGCGGUGUACAUGAGGAUCACCCAUGUGUUUGCCAUCUACCCGAGGAUAUGCAGUGAUGG
apparent Kd (MS2 coat protein [2]; [9]): 39.4 nM | apparent Kd (MS2 coat protein [2]; [10]): 13.2 nM

UUUCUCAAUGUCAGGAUAUAGAUUUGACAUCCUCACUAGAAGGGACAUGAGGAUCACCCAUGUGUCAAUGCGGC
apparent Kd (MS2 coat protein [2]; [8]): 17.6 nM

Source: the EternaBench riboswitch data
